The list is not random: actives were taken first. Their share in the collection is about 1.9%.
TbHK1 inh – Trypanosoma brucei hexokinase 1 inhibitors, primary screen, biochemical, G6PDH-coupled NADH absorbance, MLSCN library | recombinant TbHK1, G6PDH-coupled NADH A340 | inhibition, % at 10 µM | 0.11% of 220,000 active;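 active means inhibition of 50% or more in the single-dose primary screen; inactive means inhibition below 50%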
MT stabilize HCS – microtubule stabilizers in HeLa cells, primary screen, imaging, high-content imaging; % tubulin-high responders, % at 10 µM; AID 2205, 2009; HeLa tubulin immunostaining HCS, 24 h; share of cells brighter than vehicle mean+2SD; 0.83% of 200,000 active;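 active means plate Z-score above 3 for both tubulin-high and condensed-nucleus cell shares, with cell loss under 80%, at 10 µM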;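 further: anti alpha tubulin signal scored within the nucleus-defined area of each cell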
b-catenin transl – modulators of beta-catenin nuclear translocation, primary screen, imaging, HeLa cells, immunofluorescence, high-content. nuclear translocation activity, % at 5 µM. 0.3% of 190,000 active;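 active means nuclear translocation activity above 50% at 5 µM, with a well cell count of 50 or more; inconclusive means wells under 50 cells across six images, flagged as toxic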;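 further: per-cell ratio of nuclear to cytoplasmic median beta-catenin stain intensity; plate controls were DMSO negative control for no effect and GSK-3 inhibitor IX positive control for full effect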
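test system = HeLa cells, endogenous beta-catenin | dosing = single 5 µM dose plus 0.02–20 µM confirmation series | times = compound treatment 24 h, 37°C, 5% CO2 | technique = beta-catenin immunofluorescence imaging with DAPI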
Insulin prom up – insulin promoter activators in MIN6 cells, imaging, high-content screening, mouse beta cells. MIN6 insulin promoter-GFP reporter; active compounds read high. z-score at 5 µM. 0.3% of 190,000 active;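 active means z-score above 3 at 5 µM with at least 500 cells counted in the well; inconclusive means wells under 500 cells, flagged as cytotoxic or low count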
Autophagy HCS – autophagy modulators in MEF cells, primary screen, imaging, high-content, MEF GFP-LC3 | MEF GFP-LC3 puncta imaging; test concentration mostly 10 µM | calls only at 10 µM (by protocol) | 0.98% of 190,000 active;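 active means percentage of spot-positive cells more than 3 SD above its plate mean, without a fluorescence outlier flag or 80% toxicity; inconclusive means no clear call, values can overlap the other calls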;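 further: spot-positive cell cutoff set from DMSO-treated cells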
* hit, by the source's call; i = inactive; ? = inconclusive; · = no result shown; + = active, no number.

SMILES | TbHK1 inh | MT stabilize HCS | b-catenin transl | Insulin prom up | Autophagy HCS
CCOc1ccc(-c2nnn(CC(=O)Nc3cc(OC)ccc3OC)n2)cc1OCC | -3.9 | 4.1 | 1.9 | -0.68 | i
Nc1ccc2c(c1)Nc1ccccc1CC2 | 0.0 | 1.4 | 0.9 | 0.34 | i
COc1ccc(CNC(=O)CN(c2ccccc2)S(=O)(=O)c2ccccc2[N+](=O)[O-])cc1 | 0.6 | 2.2 | 0.8 | · | i
COC(=O)c1c(NC(=O)CN2CCN(c3cccc(Cl)c3)CC2)sc(C)c1C | 3.7 | 1.8 | 1.8 | -0.54 | i
Cc1ccc(/C=C/C(=O)N2CCCC(C(N)=O)C2)o1 (configuration not stated) | -37.2 | · | 0.0 | -0.11 | ·
N#Cc1ccc(CSc2nnc(NC(=O)c3ccc4ncsc4c3)s2)cc1 | -7.8 | 3.6 | -2.9 | 4.4* | i
CC(C)Nc1ccc(Nc2ccnc3cc4ccccc4cc23)cc1 | -14.9 | · | -2.4 | -2.64 | ·
O=c1[nH]c2ccc(S(=O)(=O)NCc3ccccc3)cc2[nH]1 | -0.9 | 5.0 | 3.2 | -0.84 | i
Clc1ccc(/C=N/c2c(-c3ccc(Cl)cc3)nc3n2CCS3)cc1 | -14.4 | 4.4 | 1.1 | -0.47 | +
CC(C)OP(=O)(OC(C)C)/C(C=O)=N\Nc1ccc([N+](=O)[O-])cc1 | -10.0 | · | 0.4 | -0.76 | ·
Cc1nnc(SCc2cccc([N+](=O)[O-])c2)[nH]c1=O | -4.2 | 1.4 | -0.3 | 0.79 | i
O=C1/C(=C/c2cccnc2)CCC/C1=C\c1cccnc1 | -31.3 | 29.3* | -2.5 | -0.75 | i
Cc1ccc(C)c(NC(=S)N(Cc2ccc(Cl)cc2)Cc2ccc(C(=O)O)cc2)c1 | -15.9 | 2.3 | 0.0 | -0.66 | i
COC(=O)c1cccc(NS(=O)(=O)c2ccc(OC)c(OC)c2)c1C | 2.1 | 0.9 | -14.6 | · | i
N=c1n(CCN2CCCC2)c2ccccc2n1CC(O)c1ccc(Cl)c(Cl)c1 (configuration not stated) | 15.3 | 6.3 | 19.1 | -1.76 | +
CCN(CC)c1ccc2cc(C#N)c(=O)oc2c1 | 1.8 | 3.4 | 1.6 | 4.24* | i
COc1ccc(N(C(=O)CNC(=O)c2cccs2)C(C(=O)NCC2CCCO2)c2ccc(OC)c(OC)c2)cc1 (configuration not stated) | 4.1 | 1.3 | -0.1 | -0.15 | i
COc1cccc(C2c3c(C)nn(-c4ccc([N+](=O)[O-])cc4)c3N=C3C(=O)Nc4ccccc4N32)c1 (configuration not stated) | -19.8 | 2.9 | 2.8 | -1.22 | +
O=C(c1cccs1)c1no[n+]([O-])c1C(=O)c1cccs1 | 2.7 | 2.6 | · | 3.78* | i
c1cc2c(cc1-c1csc(NNC3=NCCCCC3)n1)OCCO2 | -5.7 | 2.6 | -0.5 | -1.11 | i
Cc1onc(C(=O)NC(C)c2ccccc2)c1[N+](=O)[O-] (configuration not stated) | -2.2 | 4.8 | 0.5 | -0.73 | i
CCCCC(C(=O)O)C(C)CC(=O)Nc1cccc(C(=O)O)c1 (configuration not stated) | -1.8 | 4.1 | 0.5 | -0.04 | i
O=C(C[n+]1ccc(/C=N/O)cc1)N1CCCCC1 | -33.0 | · | -0.8 | -0.2 | ·
Cc1cc(/C=C2\SC(=S)N(Cc3ccco3)C2=O)c(C)n1-c1ccccc1 | -11.4 | 2.1 | 0.7 | 1.24 | +
Cn1c(=O)c2c(nc(NCc3ccccc3)n2CCCc2ccccc2)n(C)c1=O | 3.0 | 2.7 | · | -0.89 | i
SMILES | TbHK1 inh | MT stabilize HCS | b-catenin transl | Insulin prom up | Autophagy HCS
COc1ccc(OCC(=O)Nc2ccc(S(=O)(=O)Nc3cc(C)nc(C)n3)cc2)cc1 | 0.9 | 2.9 | -4.1 | 3.12* | i
Cc1ccc(Cn2c(-c3nonc3N)nc3ccccc32)cc1 | 42.0 | 5.5 | -1.9 | 0.48 | i
CN(CC(O)Cn1cnc2c1c(=O)n(C)c(=O)n2C)c1ccccc1 (configuration not stated) | 2.2 | 1.9 | -0.1 | 0.08 | +
Cc1ccc(Nc2c(-c3cccnc3)nc3ccc(Br)cn23)cc1 | -2.9 | 1.3 | -0.5 | -0.76 | +
O=C1/C(=C/c2cccnc2)CC/C1=C\c1cccnc1 | -40.5 | 2.8 | 0.2 | · | i
COc1ccc(C(CNc2ccc(S(=O)(=O)N3CCCC3)cc2[N+](=O)[O-])N2CCCC2)cc1 (configuration not stated) | -5.4 | 3.6 | 0.0 | -0.3 | +
O=C(Nc1ccc(S(=O)(=O)Nc2ccccn2)cc1)C(F)(F)F | -4.9 | 1.4 | -1.0 | 1.32 | i
CCOC(=O)CC1C(=O)NCCN1S(=O)(=O)c1ccc(Cl)cc1Cl (configuration not stated) | -3.6 | 1.4 | -2.4 | 3.29* | i
CCN1CC(CN(C)Cc2nc(-c3ccc(C(F)(F)F)cc3)no2)CC1=O (configuration not stated) | 1.5 | 1.7 | 57.4* | · | i
COc1ccc2nc(NCc3ccccc3)[nH]c2c1 | 4.8 | 42.6* | 11.5 | -0.28 | i
O=C(N/N=C/c1ccc([N+](=O)[O-])cc1)c1ccc(COc2ccccc2-c2ccccc2)cc1 | -12.8 | 2.4 | 1.9 | -1.5 | i
CCCc1cc(=O)[nH]c(SCC(=O)NCCCC(=O)OCC)n1 | -3.9 | 2.7 | -0.1 | 3.15* | i
COc1ccc(N2CCN(C(=O)C3CCN(S(=O)(=O)c4ccc(F)cc4)CC3)CC2)cc1 | -3.7 | 2.9 | -0.2 | -0.22 | i
CCN(CC)S(=O)(=O)c1ccc(C(=O)Nc2cc(C)cc(C)c2)cc1 | -1.3 | 2.1 | -1.4 | -0.18 | i
CC1=C(C#N)C(c2ccccc2)C2=C(N1)c1ccccc1C2=O (configuration not stated) | -11.2 | 23.6* | -4.2 | 0.08 | i
O=C1c2cccc3cccc(c23)C(=O)N1c1nccs1 | -4.4 | 2.8 | -1.4 | 1.09 | i
O=C(NC(=S)Nc1cc(-c2nc3ccccc3[nH]2)ccc1Cl)c1ccc2c(c1)OCO2 | -7.9 | 14.1* | 5.3 | -0.77 | i
Cc1c(Cc2ccccc2)sc(/N=C/c2c(O)ccc3ccccc23)c1C(N)=O | 13.3 | 2.8 | -0.2 | 1.11 | i
Cc1cccc(-n2c(=O)c3c4c(sc3n3c(=S)[nH]nc23)CCC4)c1 | 1.0 | 2.6 | -0.5 | -0.2 | +
Cc1ccc(Nc2c(-c3ccccc3)nc3cnccn23)cc1 | -4.5 | 3.4 | -0.3 | -0.75 | i
N#C/C(=C\c1cn(-c2ccccc2)nc1-c1cc2ccccc2o1)c1nc2ccccc2[nH]1 | -20.2 | 2.4 | -1.5 | 1.68 | +
Cc1ccc(S(=O)(=O)N2c3ccccc3CC2C)cc1 (configuration not stated) | 8.0 | 13.0* | 43.6 | -1.22 | i
O=C1/C(=C/c2ccccc2)CCCc2ccccc21 | 1.6 | 2.0 | 0.0 | -0.13 | i
Cc1c(/C=N/Nc2ccc([N+](=O)[O-])cn2)c2ccccc2n1Cc1ccccc1 | -27.3 | · | -0.1 | 1.38 | ·
COc1ccc(-c2cc(C#N)nc(Cl)n2)cc1 | -41.9 | · | 0.6 | 0.59 | ·
Cn1c(CSCc2ccccc2)nnc1SCC(=O)Nc1nccs1 | -6.1 | 1.6 | 1.7 | 0.12 | i
CCOc1ccccc1OCC(=O)N/N=C(\C)Cc1ccc(OC)cc1 | 1.7 | 15.0* | 3.7 | 1.25 | i
